The values that follow come from ChEMBL document CHEMBL1133060, “N-(indol-3-ylglyoxylyl)piperidines: high affinity agonists of human GABA-A receptors containing the alpha1 subunit” (Bioorg Med Chem Lett, 2000).

The structures appear in SMILES notation.

Assay [1] concerns the target T1, GABA-A receptor; alpha-3/beta-3/gamma-2 (Homo sapiens, UniProt P18507+P28472+P34903).
T1 sequence (P18507 whole entry): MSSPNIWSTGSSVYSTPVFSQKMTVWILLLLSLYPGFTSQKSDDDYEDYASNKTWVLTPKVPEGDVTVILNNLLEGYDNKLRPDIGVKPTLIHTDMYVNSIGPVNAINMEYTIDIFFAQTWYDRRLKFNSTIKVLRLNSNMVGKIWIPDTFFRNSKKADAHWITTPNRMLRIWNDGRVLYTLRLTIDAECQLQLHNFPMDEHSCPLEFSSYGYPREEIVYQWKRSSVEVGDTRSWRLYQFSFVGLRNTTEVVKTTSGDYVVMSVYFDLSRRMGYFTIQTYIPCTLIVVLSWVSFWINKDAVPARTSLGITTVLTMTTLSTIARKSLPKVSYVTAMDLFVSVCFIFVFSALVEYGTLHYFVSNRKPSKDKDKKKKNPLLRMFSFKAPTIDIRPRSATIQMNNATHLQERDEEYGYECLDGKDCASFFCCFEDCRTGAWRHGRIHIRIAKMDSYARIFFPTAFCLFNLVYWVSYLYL
T1 sequence (P28472 whole entry): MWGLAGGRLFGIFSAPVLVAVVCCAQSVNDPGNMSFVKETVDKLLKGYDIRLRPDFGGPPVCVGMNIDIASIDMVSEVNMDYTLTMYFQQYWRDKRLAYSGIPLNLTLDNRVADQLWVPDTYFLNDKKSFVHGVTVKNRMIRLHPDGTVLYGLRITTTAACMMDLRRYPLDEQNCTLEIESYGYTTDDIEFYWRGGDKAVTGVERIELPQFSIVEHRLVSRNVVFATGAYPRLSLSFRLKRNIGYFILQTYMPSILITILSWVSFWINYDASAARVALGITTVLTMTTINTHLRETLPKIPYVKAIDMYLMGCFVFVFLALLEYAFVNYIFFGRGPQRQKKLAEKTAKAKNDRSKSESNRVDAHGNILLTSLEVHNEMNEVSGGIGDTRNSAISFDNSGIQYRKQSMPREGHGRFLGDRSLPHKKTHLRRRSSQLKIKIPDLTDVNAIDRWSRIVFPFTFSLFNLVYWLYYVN
T1 sequence (P34903 whole entry): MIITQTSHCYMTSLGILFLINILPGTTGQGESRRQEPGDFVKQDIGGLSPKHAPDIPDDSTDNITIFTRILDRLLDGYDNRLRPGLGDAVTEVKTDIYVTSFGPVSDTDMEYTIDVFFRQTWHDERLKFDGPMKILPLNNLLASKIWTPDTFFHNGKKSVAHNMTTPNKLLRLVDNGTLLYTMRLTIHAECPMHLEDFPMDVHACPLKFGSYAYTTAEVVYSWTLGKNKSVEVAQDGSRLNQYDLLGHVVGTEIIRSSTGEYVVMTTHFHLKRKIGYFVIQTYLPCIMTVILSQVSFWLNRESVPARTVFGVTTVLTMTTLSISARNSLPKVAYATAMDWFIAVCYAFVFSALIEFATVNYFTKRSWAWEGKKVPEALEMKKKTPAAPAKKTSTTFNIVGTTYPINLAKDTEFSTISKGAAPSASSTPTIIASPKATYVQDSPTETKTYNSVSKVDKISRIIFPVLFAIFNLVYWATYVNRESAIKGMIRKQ
Briefly: Binding affinity evaluated by ability to displace [3H]Ro-151788 from recombinant human Gamma-aminobutyric acid A receptor alpha-3-beta-3-gamma-2 expressed in L(tk-)cells. It counts as cell-based.

In assay [2] the target is T2, GABA-A receptor; alpha-2/beta-3/gamma-2 (Homo sapiens, UniProt P18507+P28472+P47869).
T2 sequence (P18507 whole entry): T1 sequence (P18507 whole entry)
T2 sequence (P28472 whole entry): T1 sequence (P28472 whole entry)
T2 sequence (P47869 whole entry): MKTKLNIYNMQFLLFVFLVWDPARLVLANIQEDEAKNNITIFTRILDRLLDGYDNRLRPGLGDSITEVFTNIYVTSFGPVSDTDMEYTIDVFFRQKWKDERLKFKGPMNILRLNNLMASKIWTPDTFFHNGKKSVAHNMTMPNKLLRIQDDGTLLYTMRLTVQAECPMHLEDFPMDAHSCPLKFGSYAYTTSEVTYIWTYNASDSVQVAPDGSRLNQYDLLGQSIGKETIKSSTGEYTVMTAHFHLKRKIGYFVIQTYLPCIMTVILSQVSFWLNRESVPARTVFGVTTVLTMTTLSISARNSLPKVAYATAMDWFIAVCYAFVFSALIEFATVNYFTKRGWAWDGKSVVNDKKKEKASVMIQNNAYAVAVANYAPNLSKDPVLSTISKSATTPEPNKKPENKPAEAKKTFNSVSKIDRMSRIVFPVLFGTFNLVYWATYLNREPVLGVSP
Briefly: Binding affinity evaluated by ability to displace [3H]-Ro-15-1788 from recombinant human Gamma-aminobutyric acid A receptor alpha-2-beta-3-gamma-2 expressed in L(tk-)cells. In kind it is cell-based.

Assay [3] addresses T3, GABA-A receptor; alpha-1/beta-2/gamma-2 (Homo sapiens, UniProt P14867+P18507+P47870).
T3 sequence (P14867 whole entry): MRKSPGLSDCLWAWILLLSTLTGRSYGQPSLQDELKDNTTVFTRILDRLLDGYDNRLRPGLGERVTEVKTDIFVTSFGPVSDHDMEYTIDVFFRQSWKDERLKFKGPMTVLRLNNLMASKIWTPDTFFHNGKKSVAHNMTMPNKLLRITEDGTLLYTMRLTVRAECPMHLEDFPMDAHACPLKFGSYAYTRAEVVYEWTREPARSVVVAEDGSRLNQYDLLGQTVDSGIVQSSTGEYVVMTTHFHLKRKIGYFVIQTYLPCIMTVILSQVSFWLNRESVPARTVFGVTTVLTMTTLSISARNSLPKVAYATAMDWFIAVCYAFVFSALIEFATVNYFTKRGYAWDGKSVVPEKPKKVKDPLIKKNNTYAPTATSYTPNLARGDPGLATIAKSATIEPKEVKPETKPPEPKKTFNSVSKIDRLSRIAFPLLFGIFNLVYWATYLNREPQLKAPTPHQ
T3 sequence (P47870 whole entry): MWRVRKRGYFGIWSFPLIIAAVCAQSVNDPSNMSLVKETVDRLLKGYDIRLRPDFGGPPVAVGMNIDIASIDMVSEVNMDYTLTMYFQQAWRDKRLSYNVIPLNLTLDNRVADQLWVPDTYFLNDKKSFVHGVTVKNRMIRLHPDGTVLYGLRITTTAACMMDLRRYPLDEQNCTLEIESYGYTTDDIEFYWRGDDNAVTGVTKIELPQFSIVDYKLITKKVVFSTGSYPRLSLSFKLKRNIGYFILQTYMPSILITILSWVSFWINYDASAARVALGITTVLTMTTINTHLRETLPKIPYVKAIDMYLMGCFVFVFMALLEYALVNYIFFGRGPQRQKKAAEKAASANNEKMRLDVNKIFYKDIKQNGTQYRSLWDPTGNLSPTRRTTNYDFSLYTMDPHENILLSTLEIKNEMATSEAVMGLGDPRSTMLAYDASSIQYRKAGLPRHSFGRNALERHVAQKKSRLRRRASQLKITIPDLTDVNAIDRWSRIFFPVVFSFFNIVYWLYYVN
T3 sequence (P18507 whole entry): T1 sequence (P18507 whole entry)
Briefly: Binding affinity evaluated by ability to displace [3H]Ro-151788 from recombinant human Gamma-aminobutyric acid A receptor alpha-1-beta-2-gamma-2 expressed in L(tk-)cells. In kind it is cell-based.

Assay [4] has as its target T4, GABA-A receptor; alpha-1/beta-2/gamma-2 (Homo sapiens) (UniProt P14867+P47870+P18507). Kind of assay: Ability to affect GABA-induced chloride current in Xenopus oocytes transiently expressing human GABA-A alpha-1-beta-2-gamma-2 receptors using two-electrode voltage-clamp electrophysiology at test concentration of 30 uM. In kind it is functional, cell-based. As to conditions: Oocyte. The procedure, abridged:
(§1)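 The GABA EC20 (concentration giving 20% of maximal GABA current) was determined separately for each oocyte, range 4–30 μM. Compound was then coapplied with GABA at that EC20 to measure modulation of the current. Mean ± SEM, n = 3-5.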
(In general: In two-electrode clamp one electrode senses voltage and the other passes current.)

Assay [5] has as its target T4, GABA-A receptor; alpha-1/beta-2/gamma-2 (Homo sapiens). Briefly: Ability to affect GABA-induced chloride current in Xenopus oocytes transiently expressing human GABA-A alpha-1-beta-2-gamma-2 receptors using two-electrode voltage-clamp electrophysiology at test concentration of 3 uM. It counts as functional, cell-based. As to conditions: Oocyte. The procedure, abridged: as §1

In the case of `O=C(C(=O)N1CCc2ccccc2C1)c1c[nH]c2ccccc12`, the results for the Ki in assay [1], in assay [2] and in assay [3] were 720 nM, 680 nM and 380 nM, respectively.

On to `CN(Cc1ccccc1)C(=O)[C@H]1CCCN(C(=O)C(=O)c2c[nH]c3ccccc23)C1`, for which the Ki – broadly, the dissociation constant of the complex between target and ligand, obtained from inhibition or displacement – in assay [1] is 670 nM; in assay [2] it was 250 nM; in assay [3], 140 nM.

Consider `O=C(C(=O)N1CCCC1Cc1ccccc1)c1c[nH]c2ccccc12` (centres undefined), for which the Ki in assay [1] stood at 960 nM; in assay [2] it was 830 nM; in assay [3], 440 nM.

Take `CCOC(=O)[C@@H]1C[C@@H](C(=O)OCC)CN(C(=O)C(=O)c2c[nH]c3ccccc23)C1`: the Ki in assay [1] was 250 nM; in assay [2], 200 nM; in assay [3], 400 nM.

As to `CN(Cc1ccccc1)C(=O)[C@@H]1CCCN(C(=O)C(=O)c2c[nH]c3ccccc23)C1`, the Ki is 50 nM in assay [1], 19 nM in assay [2] and 7.3 nM in assay [3].

Take `CN(Cc1ccccc1)C(=O)C1CCCN(C(=O)C(=O)c2c[nH]c3ccccc23)C1` (centres undefined): the Ki was 96 nM in assay [1], 40 nM in assay [2] and 14 nM in assay [3].

Take `O=C(C(=O)N1CCCC(C(=O)NCc2ccccc2)C1)c1c[nH]c2ccccc12` (centres undefined): the results for the Ki in assay [1], in assay [2] and in assay [3] were 1500 nM, 970 nM and 300 nM, respectively.

For the compound `CCOC(=O)CC1CCCN1C(=O)C(=O)c1c[nH]c2ccccc12` (centres undefined), the Efficacy in assay [4] was determined as 28%. Further, the Ki in assay [1] was 570 nM; in assay [2], 430 nM; in assay [3] it was 890 nM.

`CCOC(=O)[C@@H]1C[C@H](C(=O)OCC)CN(C(=O)C(=O)c2c[nH]c3ccccc23)C1`: the Ki in assay [1] came out at 23 nM; in assay [2], 22 nM; in assay [3], 14 nM.

For `CCOC(=O)CC1CCCN1C(=O)C(=O)c1c[nH]c2c(OC)cccc12` (centres undefined), the Ki in assay [1] worked out at 320 nM; in assay [2], 270 nM; in assay [3], 460 nM.

Turning to `CCOC(=O)C1CCCN(C(=O)C(=O)c2c[nH]c3ccccc23)C1` (centres undefined), the values for the Ki in assay [1], in assay [2] and in assay [3] were 990 nM, 390 nM and 880 nM, respectively.

For `CCOC(=O)CC1CCCN1C(=O)C(=O)c1c[nH]c2c(C)cccc12` (centres undefined), the Ki in assay [1] worked out at 500 nM; in assay [2], 440 nM; in assay [3], 510 nM.

As for `O=C(C(=O)N1CCCC(C(=O)OCc2ccccc2)C1)c1c[nH]c2ccccc12` (centres undefined), the Ki amounted to 91 nM in assay [1], 180 nM in assay [2] and 77 nM in assay [3].

Take `O=C(C(=O)N1Cc2ccccc2C1)c1c[nH]c2ccccc12`: the Ki in assay [1] was determined as 19000 nM; in assay [2], 1300 nM; in assay [3], 200 nM. Moreover, the Efficacy in assay [5] stood at 64%.
